By inhibition is commonly meant the share of the control response that was lost under treatment. Higher therefore signals a strong effect.

Ten compounds from ChEMBL document CHEMBL1165965, “Synthesis and structure-activity relationships of 1,2,3,4-tetrahydropyrido[2,3-b]pyrazines as potent and selective inhibitors of the anaplastic lymphoma kinase” (Bioorg Med Chem, 2010) can be followed below.

Assay [1] deals with T1, Myotonin-protein kinase (Homo sapiens) (UniProt Q09013).
T1 sequence (whole entry): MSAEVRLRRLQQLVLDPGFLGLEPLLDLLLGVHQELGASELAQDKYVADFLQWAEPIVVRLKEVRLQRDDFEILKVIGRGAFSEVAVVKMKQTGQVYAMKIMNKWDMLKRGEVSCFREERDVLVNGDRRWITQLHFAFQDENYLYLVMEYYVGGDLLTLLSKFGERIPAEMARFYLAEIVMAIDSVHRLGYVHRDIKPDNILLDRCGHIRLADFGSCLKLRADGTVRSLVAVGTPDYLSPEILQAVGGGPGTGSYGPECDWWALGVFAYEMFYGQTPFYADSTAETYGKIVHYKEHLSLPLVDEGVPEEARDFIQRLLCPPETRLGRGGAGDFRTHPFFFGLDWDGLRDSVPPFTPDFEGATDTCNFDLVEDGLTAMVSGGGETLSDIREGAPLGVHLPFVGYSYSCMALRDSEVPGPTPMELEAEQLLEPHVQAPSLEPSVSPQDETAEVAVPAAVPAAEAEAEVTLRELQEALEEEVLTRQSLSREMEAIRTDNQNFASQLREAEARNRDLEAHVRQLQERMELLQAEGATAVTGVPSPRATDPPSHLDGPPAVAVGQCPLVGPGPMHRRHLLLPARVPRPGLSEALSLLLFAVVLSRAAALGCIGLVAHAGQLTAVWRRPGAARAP
Put plainly: Inhibition of DMPK at 1 uM. An outline of the steps:
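Single-concentration screen using Ambit Bioscience KINOMEscan technology across a panel of 250–400 kinases. Per-kinase inhibition from this screen was summarized as S(90), the fraction of kinases inhibited by more than 90%.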

Assay [2] deals with Serine/threonine-protein kinase 26 (Homo sapiens) (UniProt Q9P289). The assay is described as follows: Inhibition of MST4 at 1 uM.
Chain of Serine/threonine-protein kinase 26 (Homo sapiens) (Q9P289 2-416 limits assumed): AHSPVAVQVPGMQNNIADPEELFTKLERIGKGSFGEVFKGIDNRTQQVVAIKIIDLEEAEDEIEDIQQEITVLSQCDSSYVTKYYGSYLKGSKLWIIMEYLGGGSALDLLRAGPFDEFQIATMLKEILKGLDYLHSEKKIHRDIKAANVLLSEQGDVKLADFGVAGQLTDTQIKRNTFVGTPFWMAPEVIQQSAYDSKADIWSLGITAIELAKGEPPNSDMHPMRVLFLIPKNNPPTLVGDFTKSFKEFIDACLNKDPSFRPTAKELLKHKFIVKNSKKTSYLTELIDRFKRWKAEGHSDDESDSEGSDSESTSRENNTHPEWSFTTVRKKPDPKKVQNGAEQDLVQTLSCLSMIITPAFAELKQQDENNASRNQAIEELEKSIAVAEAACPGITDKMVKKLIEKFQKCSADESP
The target of assay [3] is T2, Mitogen-activated protein kinase kinase kinase 7 (Homo sapiens) (UniProt O43318).
T2 sequence (whole entry): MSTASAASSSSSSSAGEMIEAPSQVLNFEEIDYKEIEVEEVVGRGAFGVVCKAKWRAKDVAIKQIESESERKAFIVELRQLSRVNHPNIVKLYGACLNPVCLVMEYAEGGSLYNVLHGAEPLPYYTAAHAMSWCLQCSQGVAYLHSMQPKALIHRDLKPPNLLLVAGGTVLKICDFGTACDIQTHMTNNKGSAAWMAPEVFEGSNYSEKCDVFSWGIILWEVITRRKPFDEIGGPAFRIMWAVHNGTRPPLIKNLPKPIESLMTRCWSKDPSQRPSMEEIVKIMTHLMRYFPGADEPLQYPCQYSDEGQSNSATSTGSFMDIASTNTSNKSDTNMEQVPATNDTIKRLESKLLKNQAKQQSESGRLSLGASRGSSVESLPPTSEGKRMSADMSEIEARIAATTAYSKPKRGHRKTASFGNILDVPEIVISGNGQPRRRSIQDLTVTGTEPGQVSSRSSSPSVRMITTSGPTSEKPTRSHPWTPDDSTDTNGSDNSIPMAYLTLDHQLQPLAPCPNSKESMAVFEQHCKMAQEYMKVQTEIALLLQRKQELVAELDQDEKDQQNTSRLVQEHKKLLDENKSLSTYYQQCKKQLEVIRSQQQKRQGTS
The assay is described as follows: Inhibition of TAK1 at 1 uM.

For assay [4], the target named is T3, Mitogen-activated protein kinase kinase kinase 3 (Homo sapiens) (UniProt Q99759).
T3 sequence (whole entry): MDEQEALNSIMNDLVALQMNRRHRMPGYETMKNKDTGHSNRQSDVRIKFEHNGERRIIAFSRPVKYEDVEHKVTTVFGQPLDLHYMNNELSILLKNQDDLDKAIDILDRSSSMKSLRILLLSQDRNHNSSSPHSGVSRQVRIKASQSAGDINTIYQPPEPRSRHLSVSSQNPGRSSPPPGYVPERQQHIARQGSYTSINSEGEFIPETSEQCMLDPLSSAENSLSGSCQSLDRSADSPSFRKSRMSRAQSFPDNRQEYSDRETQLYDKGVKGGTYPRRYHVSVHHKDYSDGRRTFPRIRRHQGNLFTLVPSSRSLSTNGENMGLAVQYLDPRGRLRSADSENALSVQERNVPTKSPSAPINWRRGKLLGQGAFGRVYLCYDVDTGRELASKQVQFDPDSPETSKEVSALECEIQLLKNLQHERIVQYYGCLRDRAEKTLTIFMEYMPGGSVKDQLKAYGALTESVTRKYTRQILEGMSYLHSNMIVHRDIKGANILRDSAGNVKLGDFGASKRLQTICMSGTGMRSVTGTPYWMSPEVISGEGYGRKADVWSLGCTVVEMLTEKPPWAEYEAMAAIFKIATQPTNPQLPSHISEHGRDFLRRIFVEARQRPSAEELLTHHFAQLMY
The assay is described as follows: Inhibition of MAP3K3 at 1 uM.

In assay [5] the target is SRSF protein kinase 2 (Homo sapiens) (UniProt P78362). Put plainly: Inhibition of SRPK2 at 1 uM.
Chain of SRSF protein kinase 2 (Homo sapiens) (P78362 whole entry, looked up): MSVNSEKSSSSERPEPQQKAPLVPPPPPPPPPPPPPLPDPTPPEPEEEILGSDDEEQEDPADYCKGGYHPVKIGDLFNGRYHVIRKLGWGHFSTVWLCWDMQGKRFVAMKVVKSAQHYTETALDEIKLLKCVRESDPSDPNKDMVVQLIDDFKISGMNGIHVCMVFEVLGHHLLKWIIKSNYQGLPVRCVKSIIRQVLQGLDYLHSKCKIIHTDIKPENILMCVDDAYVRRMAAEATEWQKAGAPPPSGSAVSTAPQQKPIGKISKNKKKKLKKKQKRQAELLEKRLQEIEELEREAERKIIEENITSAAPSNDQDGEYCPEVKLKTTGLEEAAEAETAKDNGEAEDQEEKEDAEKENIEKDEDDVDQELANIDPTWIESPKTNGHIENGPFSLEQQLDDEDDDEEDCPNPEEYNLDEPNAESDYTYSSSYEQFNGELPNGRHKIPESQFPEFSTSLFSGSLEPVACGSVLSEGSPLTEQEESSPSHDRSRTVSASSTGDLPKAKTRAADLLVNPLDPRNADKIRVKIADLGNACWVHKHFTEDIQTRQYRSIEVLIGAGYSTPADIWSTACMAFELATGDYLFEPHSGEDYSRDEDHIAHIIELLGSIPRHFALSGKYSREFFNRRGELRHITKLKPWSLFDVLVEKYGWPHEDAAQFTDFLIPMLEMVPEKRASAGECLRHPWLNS
Assay [6] addresses T4, Dual specificity mitogen-activated protein kinase kinase 3 (Homo sapiens) (UniProt P46734).
T4 sequence (whole entry): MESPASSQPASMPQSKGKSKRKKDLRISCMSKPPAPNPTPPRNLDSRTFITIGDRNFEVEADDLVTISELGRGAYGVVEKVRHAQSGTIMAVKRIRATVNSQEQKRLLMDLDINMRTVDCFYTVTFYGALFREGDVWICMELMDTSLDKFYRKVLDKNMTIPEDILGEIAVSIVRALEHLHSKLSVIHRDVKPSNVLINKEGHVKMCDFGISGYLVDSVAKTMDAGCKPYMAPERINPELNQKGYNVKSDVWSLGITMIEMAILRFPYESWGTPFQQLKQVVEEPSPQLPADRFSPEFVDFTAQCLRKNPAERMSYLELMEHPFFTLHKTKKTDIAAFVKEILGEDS
The assay is described as follows: Inhibition of MEK3 at 1 uM.

As for `O=C(c1ccc(-c2cnc3c(c2)N(Cc2cc(Cl)ccc2C(F)(F)F)CCN3)cc1)N1CCCCC1`, the inhibition in assay [1] and in assay [2] was less than 50% each time.

Consider `CN1CCN(c2ccc(-c3cnc4c(c3)N(Cc3c(F)ccc(F)c3Cl)CCN4)cn2)CC1`, for which the inhibition in assay [3], in assay [1], in assay [4], in assay [2], in assay [5] and in assay [6] was less than 50% throughout.

Take `COC1CCN(C(=O)c2ccc(-c3cnc4c(c3)N(Cc3cc(Cl)ccc3C(F)(F)F)CCN4)cc2)CC1`: the inhibition in assay [1] and in assay [2] was less than 50% throughout.

Regarding `O=C(O)c1ccc(-c2cnc3c(c2)N(Cc2cc(Cl)ccc2C(F)(F)F)CCN3)cc1`, the inhibition in assay [1] and in assay [2] was less than 50% throughout.

On to `FC(F)(F)c1ccc(Cl)cc1CN1CCNc2ncc(-c3ccnc(N4CCNCC4)c3)cc21`, for which the inhibition was less than 50% in assay [3]; less than 50% in assay [1]; 88% in assay [4]; less than 50% in assay [2]; less than 50% in assay [5]; less than 50% in assay [6].

With `CN1CCN(c2ccc(-c3cnc4c(c3)N(Cc3cc(Cl)ccc3Cl)CCN4)cn2)CC1`, the inhibition in assay [3], in assay [1], in assay [4], in assay [2], in assay [5] and in assay [6] was less than 50% throughout.

With `O=C(c1ccc(-c2cnc3c(c2)N(Cc2cc(Cl)ccc2C(F)(F)F)CCN3)cc1)N1CCC(N2CCCC2)CC1`, the inhibition in assay [1] and in assay [2] was less than 50% each time.

On to `CN1CCN(c2ccc(-c3cnc4c(c3)N(Cc3cc(Cl)ccc3C(F)(F)F)CCN4)cn2)CC1`, for which the inhibition in assay [3], in assay [1], in assay [4], in assay [2], in assay [5] and in assay [6] was less than 50% each time.

On to `CC(=O)N1CCN(c2cc(-c3cnc4c(c3)N(Cc3cc(Cl)ccc3C(F)(F)F)CCN4)ccn2)CC1`, for which the inhibition in assay [3], in assay [1], in assay [4], in assay [2], in assay [5] and in assay [6] was less than 50% in each case.

With `CN1CCN(c2ccc(-c3cnc4c(c3)N(Cc3cc(F)ccc3F)CCN4)cn2)CC1`, the inhibition in assay [3], in assay [1], in assay [4], in assay [2], in assay [5] and in assay [6] was less than 50% each time.
